Measurements gathered from unrelated publications.
Lines come from different studies, so protocols differ.
Target: Ephrin type-A receptor 7 (EPHA7, Homo sapiens, UniProt Q15375)

`CNC(=O)c1cc(Oc2ccc(NC(=O)Nc3ccc(Cl)c(C(F)(F)F)c3)cc2)ccn1` gave an inhibition of 30% (enzyme activity, inhibitor; 0.3 µM).
`c1ccc(CNc2nc(N3CCOc4ccccc43)nc3c2CCCC3)cc1` has an inhibition of 12% (target engagement in cells, inhibitor, chemoproteomics; 20 mM).
For `Cc1c(C(=O)O)cc(-c2ccc(C3CCNCC3)cc2)c2ccc(-c3ccc(C(F)(F)F)cc3)cc12`, the remaining binding was 100% (cell-free assay, competition with immobilised ligand; 1 µM).
For `Cc1ccc(Nc2nccc(N(C)c3ccc4c(C)n(C)nc4c3)n2)cc1S(N)(=O)=O`, the inhibition was 34% (enzyme activity, inhibitor; 10 µM).
`O=C1NC(=O)c2cc(Nc3ccc(F)cc3)c(Nc3ccc(F)cc3)cc21` gave a remaining signal of 84.6% (cell-free assay; 0.5 µM).
For `O=C(NCc1ncc(C(F)(F)F)cc1Cl)c1ccc2c(c1)C1(CCS(=O)(=O)CC1)[C@H](C1CC1)N2S(=O)(=O)c1ccc(F)cc1`, the remaining binding was 100% (cell-free assay, competition with immobilised ligand; 1 µM).
For `CCCS(=O)(=O)Nc1ccc(F)c(C(=O)c2c[nH]c3ncc(-c4ccc(Cl)cc4)cc23)c1F`, the inhibition was < 10% (enzyme activity, inhibitor; 1 µM).
`CC(=O)C1=C(C)N(c2cccc(C(F)(F)F)c2)C(=O)N[C@@H]1c1ccc(C#N)nc1` has a remaining binding of 100% (cell-free assay, competition with immobilised ligand; 1 µM).
`Cc1cc(NC(=O)c2cccc3cc(-c4cccc5[nH]nc(N)c45)ccc23)ccc1F` has an activity vs control of 96% (enzyme activity, inhibitor; 0.1 µM).
The remaining activity of `Cc1sc(C(=O)NC2COC2)cc1-n1cc(NC(=O)Nc2c(F)cccc2Cl)cn1` is reported as 98.6% (enzyme activity, inhibitor; 10 µM).
The remaining signal of `Cc1ccc(C(=O)Nc2ccc(CN3CCN(C)CC3)c(C(F)(F)F)c2)cc1C#Cc1cnc2cccnn12` is reported as 81% (cell-free assay; 23.5 nM).
`Nc1ncnc2occ(-c3ccc(NC(=O)Nc4cc(C(F)(F)F)ccc4F)cc3)c12` gave a remaining signal of 0% (cell-free assay; 20 µM).
`CCN(CC)CCNC(=O)c1c(C)[nH]c(/C=C2\C(=O)Nc3ccc(F)cc32)c1C` has an inhibition of 3% (enzyme activity, inhibitor; 0.3 µM).
For `CO[C@@H](C)c1c(Nc2ccc([C@@H](N(C)C(=O)C3CCS(=O)(=O)CC3)C(F)(F)F)cc2)cnc2cc(Cl)nn12`, the remaining binding was 87% (cell-free assay, competition with immobilised ligand; 1 µM).
With `Cc1ccc(C(=O)NCc2ccsc2)cc1C#Cc1cn(C(C)C)c2ncnc(N)c12` the activity vs control was 21% (enzyme activity, inhibitor; 1 µM).
`CCCOc1ccc([C@H]2[C@H](C(=O)O)[C@@H](c3ccc4c(c3)OCO4)CN2CC(=O)Nc2c(CC)cccc2CC)cc1` gave a remaining binding of 98% (cell-free assay, competition with immobilised ligand; 1 µM).
The remaining activity of `CC(C)(O)[C@H]1CC[C@H](Nc2ccc3ncc(-c4cccc(C(F)(F)F)c4)n3n2)CC1` is reported as 93.3% (enzyme activity, inhibitor; 1 µM).
For `CC(C)(C)c1nc(-c2cccc(NS(=O)(=O)c3c(F)cccc3F)c2F)c(-c2ccnc(N)n2)s1`, the remaining activity was 102% (enzyme activity, inhibitor, radiometric; 1 µM).
For `CS(=O)(=O)c1cc(C2(NC(=O)c3cncc4c3cnn4-c3ccc(F)cc3)CC2)ccn1`, the remaining binding was 92% (cell-free assay, competition with immobilised ligand; 1 µM).
The inhibition of `COc1cccc2c(NCc3ccccc3)nc(-n3c(N)nc4ccccc43)nc12` is reported as 2.9% (target engagement in cells, inhibitor, chemoproteomics; 20 mM).
`CCN(CC)c1ccc(C2=NNC(=O)CC2C)cc1[N+](=O)[O-]` (stereo not drawn) gave a remaining activity of 91% (enzyme activity, inhibitor; 10 µM).
